Measurements taken from ChEMBL document CHEMBL1156045, “Discovery of novel types of inhibitors of S-adenosylmethionine synthesis by virtual screening” (J Med Chem, 2009).
Active and inactive are the calls of the source. The calls are words filed in the database; no cut-off is given here.

Tests used:
Escherichia coli [1] = test: Inhibition of Escherichia coli MAT assessed as time required to achieve half maximal enzyme inhibition at 200 uM after 5 to 10 mins by scintillation counting
Procedure, shortened: (§1)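 Onset of inhibition: 0.3 μM MAT subunits (0.3 μM inhibitor) or 10 μM enzyme (200 μM inhibitor) incubated in 50 mM Tris·Cl, 50 mM KCl, 10 mM MgCl2 with 10 mM ATP or 1 mM L-methionine where present. Aliquots diluted into assay reagents at set times; [methyl-14C]AdoMet on P-81 filters counted.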

NCI60 = test: Growth inhibition of human NCI60 cells up to 100 uM; format: functional, cell-based
Procedure, shortened: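 Tested by NCI Developmental Therapeutics Program against the 60 tumour cell line panel in its standard protocol, concentrations up to 100 μM.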

Escherichia coli [2] = test: Antibacterial activity against Escherichia coli RP523 at 1 mM after overnight incubation by filter disk method; format: functional, organism-based
Procedure, shortened: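 E. coli RP523 (hyperpermeable strain): ~30 μl overnight culture spread on LB agar; 5 mm filter disks soaked with 30 μl of 1 mM compound in DMSO, or DMSO control, placed on lawn. Zone of growth inhibition measured after overnight incubation at 37° C.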

Escherichia coli [3] = test: Inhibition of Escherichia coli MAT assessed as incorporation of L-[methyl-14C]methionine into S-adenosyl-methionine at 200 uM after 5 to 10 mins by scintillation counting in presence of ATP treated before addition of methionine; procedure, shortened: as §1
Saccharomyces cerevisiae = test: Antifungal activity against Saccharomyces cerevisiae RDY84 at 1 mM after overnight incubation by filter disk method; format: functional, organism-based
Procedure, shortened: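 S. cerevisiae RDY84 (pdr1Δ pdr3Δ) lawn on YDP agar; 5 mm filter disk soaked with 1 mM compound in DMSO, or DMSO control, placed on freshly spread cells. Zone of growth inhibition measured after overnight incubation at 30° C.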

[4] = Inhibition of Escherichia coli MAT assessed as incorporation of L-[methyl-14C]methionine into S-adenosyl-methionine after 5 to 10 mins by scintillation counting
Procedure, shortened: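 Recombinant E. coli MAT (0.3 μM subunits) preincubated 20 min with inhibitor before substrates were added. Assay buffer was 50 mM Tris·Cl pH 8.0, 50 mM KCl, 10 mM MgCl2, 10 mM ATP and 0.5 mM L-[methyl-14C]methionine at 25 °C. Reactions were EDTA-quenched and AdoMet was captured on P-81 filters. Ki came from a nonlinear fit of fractional activity to the tight-binding equation.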

[5] = system: Methanocaldococcus jannaschii; test: Inhibition of Methanococcus jannaschii MAT at 1 mM treated for 20 mins before addition of substrate
Procedure, shortened: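 M. jannaschii MAT (0.3 μM) preincubated 20 min with 0.1–1.0 mM compound, then assayed as for E. coli enzyme (0.1 mM ATP, 0.1 mM [14C]methionine) at 37° C. [14C]AdoMet on P-81 filters counted.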

Escherichia coli [6] = test: Inhibition of Escherichia coli MAT assessed as incorporation of L-[methyl-14C]methionine into S-adenosyl-methionine at 200 uM after 5 to 10 mins by scintillation counting in presence of methionine treated before addition of ATP; procedure, shortened: as §1
Escherichia coli [7] = test: Inhibition of Escherichia coli MAT assessed as incorporation of L-[methyl-14C]methionine into S-adenosyl-methionine at 1 mM after 5 to 10 mins by scintillation counting
Procedure, shortened: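 Screen: E. coli MAT (0.25 μM) preincubated 20 min at room temperature with 1 mM compound (15% DMSO final) in Tris·Cl pH 8.0/KCl/MgCl2. 1.5 volumes of reagents added (final 0.1 mM ATP, 0.1 mM [14C]methionine, 10 mM MgCl2). Run 5 min at 25° C, stopped with 25 mM EDTA; AdoMet on P-81 filters counted.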

Escherichia coli [8] = test: Inhibition of Escherichia coli MAT assessed as lack of recovery of detectable enzyme activity at 0.3 uM up to 20 mins measured after 24 hrs of dialysis

SMILES	Activity (Escherichia coli [1]) [min]	growth inhibition (GI) (NCI60)	Activity (Escherichia coli [2])	Activity (Escherichia coli [3])	Activity (Saccharomyces cerevisiae)	Ki [4] [nM]	inhibition [5]	Activity (Escherichia coli [6])	Activity (Escherichia coli [7])	Activity (Escherichia coli [8])
NS(=O)(=O)c1ccc(NC(=O)Nc2ccc(Cl)cc2[N+](=O)[O-])cc1	20	inactive	inactive	inactive	inactive	6.9	inactive	Active	Active	Active
Cc1ccc(NC(=O)Nc2cccc(C(F)(F)F)c2)cc1NC(=O)Nc1cccc(C(F)(F)F)c1	–	–	–	–	–	–	–	–	inactive	–
